Values after ≈ are worked out from the molar mass of the structure shown.
How the values were obtained:
Staphylococcus aureus [1] = assay: Antibacterial activity against methicillin-resistant Staphylococcus aureus COL after 20 hrs by broth microdilution assay; assay type: functional
Staphylococcus aureus [2] = assay: Antibacterial activity against vancomycin-intermediate resistant Staphylococcus aureus AR-217 after 20 hrs by broth microdilution assay; assay type: functional; conditions: AR-217, 20 h
Staphylococcus aureus [3] = assay: Antibacterial activity against vancomycin-resistant Staphylococcus aureus HIP14300 after 20 hrs by broth microdilution assay; assay type: functional; conditions: HIP14300, 20 h
[4] = system: Staphylococcus epidermidis; assay: Antibacterial activity against vancomycin-intermediate resistant Staphylococcus epidermidis NRS6 after 20 hrs by broth microdilution assay; assay type: functional; conditions: NRS6, 20 h
Streptococcus pyogenes = assay: Antibacterial activity against Streptococcus pyogenes H293 after 20 hrs by broth microdilution assay; assay type: functional; conditions: H293, 20 h
Streptococcus agalactiae = assay: Antibacterial activity against Streptococcus agalactiae SGBS005 after 20 hrs by broth microdilution assay; assay type: functional; conditions: SGBS005, 20 h
Streptococcus pneumoniae = assay: Antibacterial activity against Streptococcus pneumoniae TCH8431 after 20 hrs by broth microdilution assay; assay type: functional; conditions: TCH8431, 20 h
Enterococcus faecium = assay: Antibacterial activity against vancomycin-resistant Enterococcus faecium ATCC 700221 after 20 hrs by broth microdilution assay; assay type: functional; conditions: ATCC 700221, 20 h
In short: (§1)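 Brain heart infusion broth at 37°C; E. faecium under 5% CO2. Cells at 0.5 McFarland are diluted 1:100 and exposed to serial dilutions (DMSO stocks 1 mM or 1 mg/mL; controls in water).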

Bacillus anthracis [5] = assay: Antibacterial activity against Bacillus anthracis Ames 35 after 20 hrs by broth microdilution assay; assay type: functional; conditions: Ames 35, 20 h
Bacillus anthracis [6] = assay: Antibacterial activity against Bacillus anthracis Sterne 34F2 after 20 hrs by broth microdilution assay; assay type: functional; conditions: Sterne 34F2, 20 h
Bacillus anthracis [7] = assay: Antibacterial activity against Bacillus anthracis UM23-1 after 20 hrs by broth microdilution assay; assay type: functional; conditions: UM23-1, 20 h
Bacillus anthracis [8] = assay: Antibacterial activity against Bacillus anthracis Weybridge after 20 hrs by broth microdilution assay; assay type: functional
Francisella tularensis = assay: Antibacterial activity against Francisella tularensis Utah 112 after 20 hrs by broth microdilution assay; assay type: functional; conditions: Utah 112, 20 h
Yersinia pestis [9] = assay: Antibacterial activity against Yersinia pestis Kim D2 after 20 hrs by broth microdilution assay; assay type: functional; conditions: Kim D2, 20 h
Yersinia pestis [10] = assay: Antibacterial activity against Yersinia pestis Kuma D7 after 20 hrs by broth microdilution assay; assay type: functional; conditions: Kuma D7, 20 h
Bacillus cereus = assay: Antibacterial activity against Bacillus cereus Gibson 971 after 20 hrs by broth microdilution assay; assay type: functional; conditions: Gibson 971, 20 h
Corynebacterium striatum = assay: Antibacterial activity against Corynebacterium striatum FS-1 after 20 hrs by broth microdilution assay; assay type: functional; conditions: FS-1, 20 h
Listeria monocytogenes = assay: Antibacterial activity against Listeria monocytogenes Gibson after 20 hrs by broth microdilution assay; assay type: functional; in short: as §1
Micrococcus luteus = assay: Antibacterial activity against Micrococcus luteus SK58 after 20 hrs by broth microdilution assay; assay type: functional; conditions: SK58, 20 h
Rhodococcus erythropolis = assay: Antibacterial activity against Rhodococcus erythropolis SK121 after 20 hrs by broth microdilution assay; assay type: functional; conditions: SK121, 20 h
In short: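 R. erythropolis grown in brain heart infusion broth at 30°C. A 0.5 McFarland suspension diluted 1:100 is treated with serial dilutions from 1 mM or 1 mg/mL DMSO stocks; control antibiotics are in water.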

Acinetobacter baumannii = assay: Antibacterial activity against Acinetobacter baumannii AB5075 after 20 hrs by broth microdilution assay; assay type: functional; conditions: AB5075, 20 h
Brucella neotomae = assay: Antibacterial activity against Brucella neotomae 5K33 after 20 hrs by broth microdilution assay; assay type: functional; conditions: 5K33, 20 h
Burkholderia multivorans = assay: Antibacterial activity against Burkholderia multivorans CF2 after 20 hrs by broth microdilution assay; assay type: functional; conditions: CF2, 20 h
In short: (§2)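 Medium is tryptic soy broth, 37°C. Overnight culture is adjusted to 0.5 McFarland, diluted 1:100 and exposed to serial dilutions (test agents from 1 mM or 1 mg/mL DMSO stocks; control antibiotics in water). Incubation lasts 20 h. MIC is the lowest concentration with no visible growth.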

Burkholderia cepacia = assay: Antibacterial activity against Burkholderia cepacia UCB 717 after 20 hrs by broth microdilution assay; assay type: functional; conditions: UCB 717, 20 h; in short: as §2
Citrobacter freundii = assay: Antibacterial activity against Citrobacter freundii 4_7_47CFAA after 20 hrs by broth microdilution assay; assay type: functional
In short: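 Brucella broth, 37°C, 5% CO2. Inoculum is 0.5 McFarland diluted 1:100, with serial drug dilutions from DMSO stocks (1 mM or 1 mg/mL) and control antibiotics in water.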

Escherichia coli = assay: Antibacterial activity against Escherichia coli DC10B after 20 hrs by broth microdilution assay; assay type: functional; in short: as §2
Klebsiella pneumoniae = assay: Antibacterial activity against Klebsiella pneumoniae 700603 after 20 hrs by broth microdilution assay; assay type: functional; conditions: Klebsiella pneumoniae, 700603, 20 h; in short: as §2
Proteus mirabilis = assay: Antibacterial activity against Proteus mirabilis HM-752 after 20 hrs by broth microdilution assay; assay type: functional; conditions: HM-752, 20 h; in short: as §2
Pseudomonas aeruginosa = assay: Antibacterial activity against Pseudomonas aeruginosa ATCC 15442 after 20 hrs by broth microdilution assay; assay type: functional; conditions: ATCC 15442, 20 h; in short: as §2
Salmonella typhi = assay: Antibacterial activity against Salmonella typhi Ty2 after 20 hrs by Todd Hewitt broth broth microdilution method; assay type: functional, Salmonella enterica subsp. enterica serovar Typhi str. Ty2; conditions: Salmonella enterica
Yersinia enterocolitica = assay: Antibacterial activity against Yersinia enterocolitica WA-314 after 20 hrs by broth microdilution assay; assay type: functional; conditions: WA-314, 20 h
In short: (§3)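 Yersinia cultured in tryptic soy broth at 28°C. A 0.5 McFarland suspension diluted 1:100 receives serial dilutions of agents from 1 mM or 1 mg/mL DMSO stocks; control antibiotics are in water.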

Shigella dysenteriae = assay: Antibacterial activity against Shigella dysenteriae Newcastle 1934 after 20 hrs by broth microdilution assay; assay type: functional; conditions: Newcastle 1934, 20 h; in short: as §2
Vibrio cholerae = assay: Antibacterial activity against Vibrio cholerae TS D4 after 20 hrs by Todd Hewitt broth broth microdilution method; assay type: functional; conditions: TS D4, 20 h
[11] = system: Yersinia pseudotuberculosis; assay: Antibacterial activity against Yersinia pseudotuberculosis P61 after 20 hrs by broth microdilution assay; assay type: functional; conditions: P61, 20 h; in short: as §3
HepG2 = assay: Cytotoxicity against human HepG2 cells assessed as reduction in cell viability after 72 hrs by MTT assay; assay type: cell-based; conditions: HepG2, 72 h

Row | Structure (SMILES) | MIC (Staphylococcus aureus [1]) [µM] | MIC (Staphylococcus aureus [2]) [µM] | MIC (Staphylococcus aureus [3]) [µM] | MIC [4] [µM] | MIC (Streptococcus pyogenes) [µM] | MIC (Streptococcus agalactiae) [µM] | MIC (Streptococcus pneumoniae) [µM] | MIC (Enterococcus faecium) [µM] | MIC (Bacillus anthracis [5]) [µM] | MIC (Bacillus anthracis [6]) [µM] | MIC (Bacillus anthracis [7]) [µM] | MIC (Bacillus anthracis [8]) [µM] | MIC (Francisella tularensis) [µM] | MIC (Yersinia pestis [9]) [µM] | MIC (Yersinia pestis [10]) [µM] | MIC (Bacillus cereus) [µM] | MIC (Corynebacterium striatum) [µM] | MIC (Listeria monocytogenes) [µM] | MIC (Micrococcus luteus) [µM] | MIC (Rhodococcus erythropolis) [µM] | also measured
1 | CCCCCCSSC(=S)N(CC)CC [DIETHYLCARBAMO(DITHIOPEROXO)THIOATE] | 16 (≈ 4.25 µg/mL) | 4 (≈ 1.06 µg/mL) | 8 (≈ 2.12 µg/mL) | 8 (≈ 2.12 µg/mL) | > 32 | > 32 | > 32 | > 32 | 4 (≈ 1.06 µg/mL) | 4 (≈ 1.06 µg/mL) | 2 (≈ 0.531 µg/mL) | 8 (≈ 2.12 µg/mL) | 32 (≈ 8.5 µg/mL) | 32 (≈ 8.5 µg/mL) | 32 (≈ 8.5 µg/mL) | 2 (≈ 0.531 µg/mL) | 16 (≈ 4.25 µg/mL) | 8 (≈ 2.12 µg/mL) | 16 (≈ 4.25 µg/mL) | 8 (≈ 2.12 µg/mL) | MIC (Acinetobacter baumannii): > 32 µM; MIC (Brucella neotomae): > 32 µM; MIC (Burkholderia multivorans): > 32 µM; MIC (Burkholderia cepacia): > 32 µM; MIC (Citrobacter freundii): > 32 µM; MIC (Escherichia coli): > 32 µM; MIC (Klebsiella pneumoniae): > 32 µM; MIC (Proteus mirabilis): > 32 µM; MIC (Pseudomonas aeruginosa): > 32 µM; MIC (Salmonella typhi): > 32 µM; MIC (Yersinia enterocolitica): > 32 µM; MIC (Shigella dysenteriae): > 32 µM; MIC (Vibrio cholerae): > 32 µM; MIC [11]: > 32 µM; IC50 (HepG2): 51 µM
2 | CCCSSC(=S)N(CC)CC | 16 (≈ 3.57 µg/mL) | 8 (≈ 1.79 µg/mL) | 16 (≈ 3.57 µg/mL) | 32 (≈ 7.15 µg/mL) | 32 (≈ 7.15 µg/mL) | > 32 | > 32 | > 32 | 4 (≈ 0.894 µg/mL) | 4 (≈ 0.894 µg/mL) | 4 (≈ 0.894 µg/mL) | 4 (≈ 0.894 µg/mL) | 32 (≈ 7.15 µg/mL) | 16 (≈ 3.57 µg/mL) | 32 (≈ 7.15 µg/mL) | 1 (≈ 0.223 µg/mL) | > 32 | 16 (≈ 3.57 µg/mL) | 16 (≈ 3.57 µg/mL) | 16 (≈ 3.57 µg/mL) | MIC (Acinetobacter baumannii): > 32 µM; MIC (Brucella neotomae): > 32 µM; MIC (Burkholderia multivorans): 32 µM (≈ 7.15 µg/mL); MIC (Burkholderia cepacia): > 32 µM; MIC (Citrobacter freundii): > 32 µM; MIC (Escherichia coli): > 32 µM; MIC (Klebsiella pneumoniae): > 32 µM; MIC (Proteus mirabilis): > 32 µM; MIC (Pseudomonas aeruginosa): > 32 µM; MIC (Salmonella typhi): > 32 µM; MIC (Yersinia enterocolitica): > 32 µM; MIC (Shigella dysenteriae): > 32 µM; MIC (Vibrio cholerae): 32 µM (≈ 7.15 µg/mL); MIC [11]: > 32 µM; IC50 (HepG2): 51 µM
